Compound activity as filed in PubChem.
This is one part of a sample in which hits are shown more often than they occur.
CHOP inh – blocks CHOP induction under ER stress | CHO-K1 CHOP-promoter luciferase, tunicamycin-induced, 15-18 h | inhibition, % at 10 µM | 3.8% of 220,000 active | AID 2732;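 active means compounds that reduced the stress-induced luciferase reporter signal by more than about 70% of percent inhibition, limit read from the data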
Bfl-1 A1 inh – inhibitors of the anti-apoptotic protein A1, read as caspase activation | caspase activation, % (concentration not given with the values) | MEF A1-2A-BIM cells, Caspase-Glo 3/7 luminescence, 3 h; percent of clofoctol response, vehicle zero | AID 2462 | 0.066% of 330,000 active;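 active means over half of replicate activation scores above 10%, or exactly half above 10 with the replicate mean above 10; inconclusive means replicate mean below 10 yet half the replicates above 10; inactive means over half of replicates below 10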
XBP1 UPR activ – activators of adaptive arm of unfolded protein response (XBP1); 0.33% of 330,000 active; CHO-XBP1 luciferase reporter, IRE1-XBP1 UPR activation, luminescence; percent of tunicamycin response, DMSO as zero; activation, % at 20 µM; AID 463104;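 active means versus positive control, 20 µM dose yields 30% or more activation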
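assay system = CHO-XBP1 luciferase reporter cells | amount = 1000 cells/well | buffer or medium = F12 plus 10% FBS | compound dosing = single point, 20 µM final compound, 1% DMSO | incubation = 16-18 h cell attachment at 37 °C, then 6 h compound exposure | detection = Steady-Glo luminescence read | controls = tunicamycin 10 µg/mL and vehicle-only wells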
UPR CHOP act – activators of apoptotic arm of unfolded protein response (CHOP). 0.34% of 330,000 active. CHO-CHOP luciferase reporter, UPR activation, luminescence; percent of tunicamycin response over DMSO baseline. AID 449763. activation, % at 10 µM;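 active means at 10 µM dose, activation of 40% or more, normalized to positive control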
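Test system: CHO CHOP reporter cells. Input: 500 CHO-CHOP cells per well. Medium: F12 with 10% FBS. Technique: luciferase luminescence. Measure: percent activation relative to tunicamycin control. Dosing: 10 µM compound, 0.5% DMSO. Timing: 16-18 h cell attachment, then 6 h compound exposure, 37 °C.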
Numbers stand for hits; 0 = inactive; ? = inconclusive; - = no result shown.

SMILES | CHOP inh | Bfl-1 A1 inh | XBP1 UPR activ | UPR CHOP act
O=C(C1CCCN1S(=O)(=O)c1ccc(Cl)cc1)N1CCOCC1 (stereo not drawn) | 74 | 0 | 0 | 0
O=C1CC(c2cc(F)ccc2F)c2cc3c(cc2N1)CCC3 (stereo not drawn) | 71 | 0 | 0 | 0
CC(=O)c1c(C(C)=O)c(C)n(-c2nc(-c3ccc(C)c(C)c3)c(C)s2)c1C | 75.9 | 0 | 0 | 0
O=c1cc(-c2ccccc2Cl)oc2c([N+](=O)[O-])c(O)cc(O)c12 | 76 | 0 | 0 | 0
O=C(C1CCCN1S(=O)(=O)c1ccc(Cl)c(Cl)c1)N1CCOCC1 (stereo not drawn) | 0 | 0 | 0 | 0
NC(=O)c1ccsc1NC(=O)c1ccc(S(=O)(=O)N2CCCC2)cc1 | 0 | 0 | 0 | 0
CCCNC(=O)CS(=O)Cc1nc(-c2cccc(OC)c2)oc1C (stereo not drawn) | 0 | 0 | 0 | 0
CNC(=O)/C(C#N)=C/c1cn(CC(=O)NCc2ccco2)c2ccccc12 | 0 | 0 | 0 | 0
Cc1ccc(-c2cc(C(=O)OCC(=O)Nc3cc(C)on3)c3ccccc3n2)c(C)c1 | 89 | 0 | 0 | 0
O=c1c2ccccc2nc2n1CCS2(=O)=O | 84 | 0 | 0 | 0
COc1ccc(OC)c(Nc2nc3nonc3nc2N2CCCC(C)C2)c1 (stereo not drawn) | 77 | 0 | 0 | 0
COc1ccc(-n2c(Cc3cccn3C)nnc2SCC(=O)Nc2ccc(Cl)cc2)cc1 | 71 | 0 | 0 | 0
Cc1oc2cc(O)ccc2c(=O)c1-c1cnn(-c2ccccc2)c1 | 0 | 0 | 0 | 0
Nc1nonc1C(=O)NCCNCc1c(OCc2ccccc2F)ccc2ccccc12 | 73 | 0 | 0 | 0
O/N=C/Cc1[nH]c2ccccc2c1-c1ccccc1 | - | 0 | 0 | 0
CC(C)(C)c1cc(C(C)(C)C)cc(S(=O)(=O)CCc2ccccn2)c1 | 70 | 0 | 0 | 0
CCOc1ccc(N2C(=O)C3ON(C)C(c4ccc([N+](=O)[O-])cc4)C3C2=O)cc1 (stereo not drawn) | 0 | 0 | 0 | 0
O=C(O)c1ccc2nc(-c3ccccc3)sc2c1 | 0 | 0 | 0 | 0
CCOc1ccc(S(=O)(=O)Nc2ccc(C(=O)NCCCN3CCOCC3)cc2)cc1 | - | 0 | 0 | 0
O=C(Cc1ccc(S(=O)(=O)N2CCOCC2)s1)N1CCN(S(=O)(=O)c2cccc(Cl)c2)CC1 | - | 0 | 0 | 0
CC(C)(C)OC(=O)C(Cc1ccc(OC(C)(C)C)cc1)NC(=O)CNC(=O)OCc1ccccc1 (stereo not drawn) | 74 | 0 | 0 | 0
C[C@H](NC(=O)c1nc[nH]c1C(=O)N[C@@H](CCCCN)C(=O)OC(C)(C)C)C(=O)OCc1ccccc1 | - | 0 | 0 | 0
O=C(NCC1CCCO1)c1ccc2c(=O)n(-c3ccccc3)c(=S)[nH]c2c1 (stereo not drawn) | 0 | 0 | 0 | 0
COc1cccc(-c2nc3ccccc3s2)c1 | 73 | 0 | 0 | 0
Cc1ccc(NC(=O)c2ccccc2SCC(=O)N2CCCC2)cc1S(=O)(=O)N(C)C | - | 0 | 0 | 0
SMILES | CHOP inh | Bfl-1 A1 inh | XBP1 UPR activ | UPR CHOP act
Cc1cc(C)cc(OCC(=O)OC/C(O)=C(\C#N)c2nc3ccccc3[nH]2)c1 | 79 | 0 | 0 | 0
CN(c1ccc(O)cc1)c1nc(-c2ccccc2)cs1 | 89.7 | 0 | - | -
Cc1cccc(Nc2ncnc(N)c2[N+](=O)[O-])n1 | 0 | 0 | 0 | 0
O=C(NCCCN1CCOCC1)c1ccccc1N1C(=O)[C@@H]2Cc3c([nH]c4ccccc34)C(c3cccc(Cl)c3)N2C1=O (stereo partly drawn) | - | 0 | 0 | 0
Cc1nn(-c2ccccc2)c(C)c1/C=N/NC(=O)c1cc(-c2ccc(Br)s2)[nH]n1 | 70 | 0 | 0 | 0
CC(C1CC2CCC1C2)n1c(COc2ccccc2F)nnc1SCC(N)=O (stereo not drawn) | 0 | 0 | 0 | 0
CCOC(=O)N1CCC(NS(=O)(=O)c2ccc3c(c2)CCN3C(C)=O)CC1 | 73 | 0 | 0 | 0
CC(=O)n1cc(N(C(=O)CCl)c2ccc(Cl)cc2)c2ccccc21 | 107 | 0 | 0 | 0
CCOc1ncnc2c1oc1nc(CC(C)C)c3c(c12)CC(C)(C)OC3 | 0 | 0 | 0 | 0
CCc1nc2ccccc2c(=O)n1NC(=O)c1c(O)c2cccc3c2n(c1=O)CCC3 | 95 | 0 | 0 | 0
COc1ccc(N2CC(C(=O)N3CCc4ccccc43)CC2=O)cc1 (stereo not drawn) | - | 0 | 0 | 0
Fc1ccccc1CNc1cc(Cl)cc(Cl)c1 | 90 | 0 | 0 | 0
CCC(C)c1ccc(-c2cc(C(=O)OCC(=O)Nc3cc(C)on3)c3ccccc3n2)cc1 (stereo not drawn) | 85 | 0 | 0 | 0
O=C(O)c1ccccc1NSc1ccccc1[N+](=O)[O-] | 0 | 0 | 0 | 0
CCN1/C(=C/c2ccc3ccccc3[n+]2CC)C=Cc2ccccc21 | - | 0 | 0 | 0
Cc1ccc(-c2nnc3n2N=C(c2ccc(Br)cc2)CS3)cc1 | 89 | 0 | 0 | 0
CC(=O)Nc1ccc(NC2=CC(=O)c3ccccc3C2=O)cc1 | - | 0 | 0 | 0
CCNc1nc2c(c(=O)n(C)c(=O)n2C)n1CCCc1ccccc1 | - | 0 | 0 | 0
CC(c1nc2ccccc2c(=O)[nH]1)N1CCCN(S(=O)(=O)c2ccc(F)cc2)CC1 (stereo not drawn) | - | 0 | 0 | 0
O=C(Nc1ccccc1)c1ccccc1Oc1ccc(C(F)(F)F)cc1[N+](=O)[O-] | 71 | 0 | 0 | 0
CC(C)On1c(SC(C)C)nc2ccccc2c1=O | 73 | 0 | 0 | 0
Cc1ccccc1Nc1c([N+](=O)[O-])ccc2c1=NC1(CCCCC1)N=2 | 76 | 0 | 0 | 0
CC(C)CC(NC(=O)C(NC(=O)C(Cc1ccc(OCc2ccccc2)cc1)NC(=O)OC(C)(C)C)C(C)C)C(N)=O (stereo not drawn) | 95 | 0 | 0 | 0
COC(=O)c1cnn(-c2nc(OC)cc(OC)n2)c1C | 0 | 0 | 0 | 0
COc1ccc(-c2cc(C(=O)Nc3c(C)n(C)n(-c4ccccc4)c3=O)c3ccccc3n2)c(OC)c1 | - | 0 | 0 | 0
SMILES | CHOP inh | Bfl-1 A1 inh | XBP1 UPR activ | UPR CHOP act
Cc1ccc(NC(=O)c2cc(-c3cccc(O)c3)on2)cc1C | 86 | 0 | 0 | 0
COc1ccc(N2CCN(C(=O)CNC(=O)c3ccco3)CC2)cc1 | - | 0 | 0 | 0
COc1cc(NC(=O)c2cc3sccc3n2C)cc(OC)c1 | 75 | 0 | 0 | 0
CCOCCCN1CN(Cc2ccco2)CNC1=S | 0 | 0 | 0 | 0
O=C(Nc1cccc(-c2nc3cccnc3s2)c1)c1cccnc1Cl | 0 | 0 | 0 | 0
CCOC(=O)N1CCC(NC(=O)c2cc(COc3ccccc3SC)on2)CC1 | - | 0 | 0 | 0
O=C(Nc1cccc(Cl)c1N1CCCC1)c1ccc(Br)o1 | 72.6 | 0 | 0 | 0
O=C(NC1CCCC1)C(c1ccc(F)cc1)N(Cc1ccccc1Cl)C(=O)CCl (stereo not drawn) | 108 | 0 | 0 | 0
CC(=O)N/C(=C\c1ccc(C)o1)C(=O)NCc1ccccc1 | - | 0 | 0 | 0
Cc1cccc(-c2nnc3n2N=C(c2ccc(Br)cc2)CS3)c1 | - | 0 | 0 | 0
O=C(CSc1cccc[n+]1[O-])NC1CCCCC1 | - | 8.3 | 0 | 0
C/C(=C\c1ccccc1)C(=O)N1CCN(c2cccc(C(F)(F)F)c2)CC1 | 82 | 0 | 0 | 0
COc1cc2nc(CN(C)Cc3ccc(SC)cc3)[nH]c(=O)c2cc1OC | 0 | 0 | 0 | 0
